Results reported in ChEMBL document CHEMBL5724801, “EUbOPEN Chemogenomics Library - Multiplex” (2024).
Values joined by “and” are separate entries in the source; they are usually repeats but may differ in a detail not shown here. Equal values may be shown once.

Tested on: U2OS
Assay: Multiplex assay against U2OS
Type: toxicity, cell-based
Conditions: human
Summary of the method: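 Imaging took place on a CQ1 microscope at 37°C and 5% CO2 once compound had been added to live cells stained at seeding with Hoechst33342, BioTracker Green Microtubule Cytoskeleton Dye, MitoTracker Red and Annexin V Alexa Fluor 680. CellPathfinder machine-learning gating classed cells as Hoechst high-intensity objects or normal cells, classed normal cells as having healthy, pyknosed or fragmented nuclei, and classed pyknosed cells as mitotic or apoptotic. Tubulin, mitochondrial-mass and membrane-permeability phenotypes are per cents of the healthy-nucleus cells.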

[1] = 12 h, 1 µM, compound concentration 1 uM
[2] = 12 h, 10 µM, compound concentration 10 uM
[3] = 24 h, 1 µM, compound concentration 1 uM
[4] = 24 h, 10 µM, compound concentration 10 uM
[5] = 48 h, 1 µM, compound concentration 1 uM
[6] = 48 h, 10 µM, compound concentration 10 uM

C[C@H](NC(=O)c1c(C(F)F)nn(C)c1Oc1cccc(C(F)(F)F)c1)c1ccc(C(=O)O)cc1 [PALUPIPRANT]
Population Apoptotic (%) [1]: 60% and 91%
Population Fragmented Nuclei (%) [1]: 27% and 12%
Population Healthy Nuclei (%) [1]: 63% and 78%
Population Hoechst High Intensity Objects (%) [1]: 3% and 0%
Population Membrane Permeable-Phenotype (%) [1]: 4%
Population Mitochondria Different-Phenotype (%) [1]: 1% and 0%
Population Normal (%) [1]: 96% and 99%
Population Pyknosed Nuclei (%) [1]: 8% and 9%
Population Tubulin-Different-Phenotype (%) [1]: 1% and 2%
Total Cell Count [1]: 266 and 132
Population Apoptotic (%) [2]: 83% and 100%
Population Fragmented Nuclei (%) [2]: 28% and 13%
Population Healthy Nuclei (%) [2]: 62% and 77%
Population Hoechst High Intensity Objects (%) [2]: 3%
Population Membrane Permeable-Phenotype (%) [2]: 7% and 5%
Population Mitochondria Different-Phenotype (%) [2]: 4% and 2%
Population Mitotic Cells (%) [2]: 16% and 0%
Population Normal (%) [2]: 96%
Population Pyknosed Nuclei (%) [2]: 8%
Population Tubulin-Different-Phenotype (%) [2]: 5% and 2%
Total Cell Count [2]: 293 and 117
Population Apoptotic (%) [3]: 87% and 94%
Population Fragmented Nuclei (%) [3]: 20% and 14%
Population Healthy Nuclei (%) [3]: 72% and 73%
Population Hoechst High Intensity Objects (%) [3]: 2% and 1%
Population Membrane Permeable-Phenotype (%) [3]: 4% and 5%
Population Mitochondria Different-Phenotype (%) [3]: 1% and 0%
Population Mitotic Cells (%) [3]: 12% and 5%
Population Normal (%) [3]: 97% and 98%
Population Pyknosed Nuclei (%) [3]: 7% and 11%
Population Tubulin-Different-Phenotype (%) [3]: 3% and 5%
Total Cell Count [3]: 316 and 147
Population Apoptotic (%) [4]: 91%
Population Fragmented Nuclei (%) [4]: 18% and 13%
Population Healthy Nuclei (%) [4]: 74% and 77%
Population Hoechst High Intensity Objects (%) [4]: 2%
Population Membrane Permeable-Phenotype (%) [4]: 5%
Population Mitochondria Different-Phenotype (%) [4]: 3% and 1%
Population Mitotic Cells (%) [4]: 8%
Population Normal (%) [4]: 97%
Population Pyknosed Nuclei (%) [4]: 7% and 8%
Population Tubulin-Different-Phenotype (%) [4]: 1% and 0%
Total Cell Count [4]: 339 and 139
Population Apoptotic (%) [5]: 82% and 92%
Population Fragmented Nuclei (%) [5]: 15%
Population Healthy Nuclei (%) [5]: 73% and 70%
Population Hoechst High Intensity Objects (%) [5]: 2% and 0%
Population Membrane Permeable-Phenotype (%) [5]: 3%
Population Mitochondria Different-Phenotype (%) [5]: 1% and 0%
Population Mitotic Cells (%) [5]: 17% and 7%
Population Normal (%) [5]: 97% and 99%
Population Pyknosed Nuclei (%) [5]: 11% and 13%
Population Tubulin-Different-Phenotype (%) [5]: 1% and 2%
Total Cell Count [5]: 426 and 207
Population Apoptotic (%) [6]: 91% and 85%
Population Fragmented Nuclei (%) [6]: 18% and 14%
Population Healthy Nuclei (%) [6]: 73% and 79%
Population Hoechst High Intensity Objects (%) [6]: 2% and 1%
Population Membrane Permeable-Phenotype (%) [6]: 5% and 1%
Population Mitochondria Different-Phenotype (%) [6]: 3% and 1%
Population Mitotic Cells (%) [6]: 8% and 14%
Population Normal (%) [6]: 97% and 98%
Population Pyknosed Nuclei (%) [6]: 7% and 6%
Population Tubulin-Different-Phenotype (%) [6]: 3% and 0%
Total Cell Count [6]: 463 and 223

COc1cc(OC2CCN(C(C)=O)CC2)ccc1C(=O)N1CCC(N2C(=O)OCc3ccccc32)CC1
Population Apoptotic (%) [1]: 50% and 66%
Population Fragmented Nuclei (%) [1]: 22% and 20%
Population Healthy Nuclei (%) [1]: 67% and 69%
Population Hoechst High Intensity Objects (%) [1]: 0%
Population Membrane Permeable-Phenotype (%) [1]: 5% and 11%
Population Mitochondria Different-Phenotype (%) [1]: 3% and 7%
Population Mitotic Cells (%) [1]: 50% and 33%
Population Normal (%) [1]: 99%
Population Pyknosed Nuclei (%) [1]: 9%
Population Tubulin-Different-Phenotype (%) [1]: 3% and 8%
Total Cell Count [1]: 233 and 130
Population Apoptotic (%) [2]: 72% and 87%
Population Fragmented Nuclei (%) [2]: 23% and 13%
Population Healthy Nuclei (%) [2]: 62% and 77%
Population Hoechst High Intensity Objects (%) [2]: 6% and 1%
Population Membrane Permeable-Phenotype (%) [2]: 18% and 21%
Population Mitochondria Different-Phenotype (%) [2]: 6% and 10%
Population Mitotic Cells (%) [2]: 27% and 12%
Population Normal (%) [2]: 93% and 98%
Population Pyknosed Nuclei (%) [2]: 13% and 9%
Population Tubulin-Different-Phenotype (%) [2]: 12% and 13%
Total Cell Count [2]: 228 and 85
Population Apoptotic (%) [3]: 82% and 76%
Population Fragmented Nuclei (%) [3]: 20% and 22%
Population Healthy Nuclei (%) [3]: 71% and 68%
Population Hoechst High Intensity Objects (%) [3]: 1%
Population Membrane Permeable-Phenotype (%) [3]: 3% and 7%
Population Mitochondria Different-Phenotype (%) [3]: 2% and 5%
Population Mitotic Cells (%) [3]: 17% and 23%
Population Normal (%) [3]: 98%
Population Pyknosed Nuclei (%) [3]: 8%
Population Tubulin-Different-Phenotype (%) [3]: 2% and 3%
Total Cell Count [3]: 288 and 163
Population Apoptotic (%) [4]: 81% and 71%
Population Fragmented Nuclei (%) [4]: 21% and 12%
Population Healthy Nuclei (%) [4]: 60% and 80%
Population Hoechst High Intensity Objects (%) [4]: 5% and 2%
Population Membrane Permeable-Phenotype (%) [4]: 9% and 10%
Population Mitochondria Different-Phenotype (%) [4]: 9% and 3%
Population Mitotic Cells (%) [4]: 18% and 28%
Population Normal (%) [4]: 94% and 97%
Population Pyknosed Nuclei (%) [4]: 18% and 7%
Population Tubulin-Different-Phenotype (%) [4]: 4% and 6%
Total Cell Count [4]: 250 and 99
Population Apoptotic (%) [5]: 80% and 65%
Population Fragmented Nuclei (%) [5]: 17% and 23%
Population Healthy Nuclei (%) [5]: 77% and 66%
Population Hoechst High Intensity Objects (%) [5]: 3%
Population Membrane Permeable-Phenotype (%) [5]: 3% and 10%
Population Mitochondria Different-Phenotype (%) [5]: 1% and 5%
Population Mitotic Cells (%) [5]: 19% and 35%
Population Normal (%) [5]: 96%
Population Pyknosed Nuclei (%) [5]: 5% and 9%
Population Tubulin-Different-Phenotype (%) [5]: 2% and 4%
Total Cell Count [5]: 388 and 213
Population Apoptotic (%) [6]: 81% and 100%
Population Fragmented Nuclei (%) [6]: 19% and 17%
Population Healthy Nuclei (%) [6]: 66% and 78%
Population Hoechst High Intensity Objects (%) [6]: 5% and 1%
Population Membrane Permeable-Phenotype (%) [6]: 5% and 14%
Population Mitochondria Different-Phenotype (%) [6]: 4% and 6%
Population Mitotic Cells (%) [6]: 18% and 0%
Population Normal (%) [6]: 95% and 98%
Population Tubulin-Different-Phenotype (%) [6]: 3% and 8%
Total Cell Count [6]: 320 and 130
